Source: publication PMC9988221 (Journal of Clinical Psychopharmacology, 2023)
Read-outs that look alike come from different tables or passages of the source.

Experiments:
[1] = assay type: in vivo, human; details: once-daily BI 425809 25 mg; midazolam exposure
CYP2B6 = target: T1, CYP2B6 (Homo sapiens, UniProt P20813); test: Reversible CYP inhibition in human liver microsomes, bupropion substrate
T1 sequence (P20813 1-491): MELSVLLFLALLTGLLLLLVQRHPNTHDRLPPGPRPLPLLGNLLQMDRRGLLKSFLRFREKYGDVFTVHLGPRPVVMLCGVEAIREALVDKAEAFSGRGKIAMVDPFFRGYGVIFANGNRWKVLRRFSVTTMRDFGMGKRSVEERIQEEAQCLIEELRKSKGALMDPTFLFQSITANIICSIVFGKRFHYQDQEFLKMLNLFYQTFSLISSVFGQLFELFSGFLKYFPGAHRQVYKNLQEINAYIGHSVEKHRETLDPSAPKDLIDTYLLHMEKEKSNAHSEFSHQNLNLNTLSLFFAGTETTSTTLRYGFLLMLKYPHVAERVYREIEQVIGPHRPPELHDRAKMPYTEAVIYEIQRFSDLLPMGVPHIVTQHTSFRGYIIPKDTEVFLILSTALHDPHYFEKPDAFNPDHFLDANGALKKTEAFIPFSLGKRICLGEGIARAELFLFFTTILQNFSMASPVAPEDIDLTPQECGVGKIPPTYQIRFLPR

CYP1A2 = target: T2, CYP1A2 (Homo sapiens, UniProt P05177); test: Reversible CYP inhibition in human liver microsomes, phenacetin substrate
T2 sequence (P05177 1-516): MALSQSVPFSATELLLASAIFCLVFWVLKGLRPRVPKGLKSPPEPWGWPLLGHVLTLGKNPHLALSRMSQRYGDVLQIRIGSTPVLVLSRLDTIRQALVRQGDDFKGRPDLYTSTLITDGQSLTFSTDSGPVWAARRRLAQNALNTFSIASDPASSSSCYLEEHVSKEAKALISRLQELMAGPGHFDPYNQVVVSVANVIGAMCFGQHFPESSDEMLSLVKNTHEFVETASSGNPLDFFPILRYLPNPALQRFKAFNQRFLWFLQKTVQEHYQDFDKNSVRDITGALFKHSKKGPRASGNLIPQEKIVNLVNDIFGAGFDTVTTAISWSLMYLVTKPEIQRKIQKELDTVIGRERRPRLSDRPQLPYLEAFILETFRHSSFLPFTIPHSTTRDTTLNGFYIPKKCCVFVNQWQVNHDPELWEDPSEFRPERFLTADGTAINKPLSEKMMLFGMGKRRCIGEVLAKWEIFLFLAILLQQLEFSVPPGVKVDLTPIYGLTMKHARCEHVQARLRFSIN

human hepatocytes = test: Cell viability of hepatocytes in the induction assay; assay type: cell-based; details: hepatocytes from any donor; BI 425809 up to 30 μM
Unbound plasma fraction = assay type: in vitro ADME; details: derived from other preclinical studies (data not shown)
Safety and tolerability = assay type: in vivo, human; details: this study, healthy male participants
Summary of the method: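 Phase I open-label, single-sequence crossover in healthy men. No specific safety endpoints were set. Counts of participants with treatment-emergent AEs (drug-related, serious, special interest, other significant), including clinically relevant physical and neurological examination findings, were analysed in the treated set. End-of-trial visit was 11–16 days after the last test compound dose.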

CYP3A4/5 = details: human, human liver microsomes
CYP2C19 = CYP2C19 (Homo sapiens, UniProt P33261); test: Reversible CYP inhibition in human liver microsomes, S-mephenytoin substrate
CYP2C9 = CYP2C9 (Homo sapiens, UniProt P11712); test: Reversible CYP inhibition in human liver microsomes, diclofenac substrate
CYP2D6 = CYP2D6 (Homo sapiens, UniProt P10635); test: Reversible CYP inhibition in human liver microsomes, dextromethorphan substrate
P-gp = P-gp (Homo sapiens, UniProt P08183); assay type: in vitro ADME
Summary of the method: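 Bidirectional Caco-2 monolayer transport in HBSS with 15 mM HEPES, pH 7.4, after 30 min equilibration. [³H]digoxin (1 μM) went in the donor side, and test compound (1–100 μM) or zosuquidar (1 μM) on both sides. After 30 min preincubation, sampling ran to 90 min and was read by scintillation counting. Papp gave the B-to-A/A-to-B efflux ratio, and IC50 with slope factor came from nonlinear regression of efflux ratio against inhibitor concentration.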

CYP3A4 [2] = details: for Emax for induction of CYP3A4 activity: BI 425809 10 to 30 μM, 48 hours
CYP3A4 mRNA = assay type: in vitro ADME, human; details: for Emax for induction of CYP3A4 mRNA levels: 10 to 30 μM BI 425809
CYP2C8 = target: T3, CYP2C8 (Homo sapiens, UniProt P10632); test: Reversible CYP inhibition in human liver microsomes, amodiaquine substrate
T3 sequence (P10632 1-490): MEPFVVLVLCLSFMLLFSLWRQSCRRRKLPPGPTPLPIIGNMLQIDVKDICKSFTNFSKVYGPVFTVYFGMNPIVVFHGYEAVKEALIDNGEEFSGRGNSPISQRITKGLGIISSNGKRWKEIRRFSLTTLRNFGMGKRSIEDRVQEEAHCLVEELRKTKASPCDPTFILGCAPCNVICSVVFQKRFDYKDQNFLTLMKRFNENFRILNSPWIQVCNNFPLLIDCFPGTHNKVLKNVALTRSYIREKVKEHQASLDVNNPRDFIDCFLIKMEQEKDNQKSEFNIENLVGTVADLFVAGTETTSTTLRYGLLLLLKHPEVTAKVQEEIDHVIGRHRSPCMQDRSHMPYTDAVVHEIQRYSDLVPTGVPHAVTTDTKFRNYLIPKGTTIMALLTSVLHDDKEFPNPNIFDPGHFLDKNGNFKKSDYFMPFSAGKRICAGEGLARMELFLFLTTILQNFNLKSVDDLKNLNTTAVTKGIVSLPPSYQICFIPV

[3] = cited from earlier work
[4] = Attainment of BI 425809 steady state; assay type: in vivo, human
CYP3A4 [5] = test: Basic induction model; set-up: species or system human
CYP3A4 [6] = test: in vitro; details: human, Emax for induction of CYP3A4 activity, % of positive control effect

Sequence of P-gp (P08183 whole entry): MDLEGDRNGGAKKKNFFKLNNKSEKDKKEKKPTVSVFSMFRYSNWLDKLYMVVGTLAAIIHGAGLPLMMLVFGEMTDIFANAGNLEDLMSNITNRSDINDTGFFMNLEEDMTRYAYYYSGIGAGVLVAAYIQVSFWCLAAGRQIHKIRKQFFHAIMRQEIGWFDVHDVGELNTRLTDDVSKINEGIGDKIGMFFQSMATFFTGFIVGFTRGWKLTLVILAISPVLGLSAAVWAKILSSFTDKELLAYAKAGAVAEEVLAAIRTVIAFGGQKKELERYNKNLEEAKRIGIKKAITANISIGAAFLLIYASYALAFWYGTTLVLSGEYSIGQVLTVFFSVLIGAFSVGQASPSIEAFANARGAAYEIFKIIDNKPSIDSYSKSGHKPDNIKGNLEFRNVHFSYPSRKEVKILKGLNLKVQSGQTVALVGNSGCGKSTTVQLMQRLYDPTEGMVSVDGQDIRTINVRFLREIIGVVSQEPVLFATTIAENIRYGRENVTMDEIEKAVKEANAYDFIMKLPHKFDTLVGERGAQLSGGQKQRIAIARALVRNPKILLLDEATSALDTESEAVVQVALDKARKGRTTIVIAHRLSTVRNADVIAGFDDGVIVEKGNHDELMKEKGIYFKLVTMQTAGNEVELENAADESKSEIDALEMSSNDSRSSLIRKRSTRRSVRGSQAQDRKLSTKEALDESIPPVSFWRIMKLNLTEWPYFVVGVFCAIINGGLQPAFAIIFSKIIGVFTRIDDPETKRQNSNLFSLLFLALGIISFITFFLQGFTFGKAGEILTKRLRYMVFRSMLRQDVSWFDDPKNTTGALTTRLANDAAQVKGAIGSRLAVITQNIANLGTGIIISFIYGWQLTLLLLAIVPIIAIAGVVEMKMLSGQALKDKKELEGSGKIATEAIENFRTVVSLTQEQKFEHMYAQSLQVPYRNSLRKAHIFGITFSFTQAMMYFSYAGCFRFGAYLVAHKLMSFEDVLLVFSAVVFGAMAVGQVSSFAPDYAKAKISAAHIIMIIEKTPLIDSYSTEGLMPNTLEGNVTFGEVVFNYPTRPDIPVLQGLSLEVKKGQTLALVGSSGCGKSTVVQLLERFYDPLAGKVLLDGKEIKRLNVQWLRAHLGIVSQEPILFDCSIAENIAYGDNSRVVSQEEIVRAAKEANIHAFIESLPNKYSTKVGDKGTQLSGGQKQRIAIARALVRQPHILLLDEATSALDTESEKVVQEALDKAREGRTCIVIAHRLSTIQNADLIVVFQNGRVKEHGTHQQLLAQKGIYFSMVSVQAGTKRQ
Sequence of CYP2C9 (P11712 whole entry): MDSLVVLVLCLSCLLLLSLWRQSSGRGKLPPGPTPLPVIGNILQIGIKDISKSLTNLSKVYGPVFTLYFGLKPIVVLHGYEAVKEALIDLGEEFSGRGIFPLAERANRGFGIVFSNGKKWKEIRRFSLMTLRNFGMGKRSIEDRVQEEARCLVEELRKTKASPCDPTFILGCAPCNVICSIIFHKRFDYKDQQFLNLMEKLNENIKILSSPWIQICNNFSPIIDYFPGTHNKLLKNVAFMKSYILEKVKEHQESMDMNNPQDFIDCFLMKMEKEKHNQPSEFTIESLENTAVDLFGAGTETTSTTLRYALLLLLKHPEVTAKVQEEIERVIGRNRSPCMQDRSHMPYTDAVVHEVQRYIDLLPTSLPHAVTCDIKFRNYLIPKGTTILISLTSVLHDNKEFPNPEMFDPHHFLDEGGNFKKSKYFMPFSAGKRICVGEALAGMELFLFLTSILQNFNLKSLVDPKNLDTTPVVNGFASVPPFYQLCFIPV
Sequence of CYP2C19 (P33261 whole entry): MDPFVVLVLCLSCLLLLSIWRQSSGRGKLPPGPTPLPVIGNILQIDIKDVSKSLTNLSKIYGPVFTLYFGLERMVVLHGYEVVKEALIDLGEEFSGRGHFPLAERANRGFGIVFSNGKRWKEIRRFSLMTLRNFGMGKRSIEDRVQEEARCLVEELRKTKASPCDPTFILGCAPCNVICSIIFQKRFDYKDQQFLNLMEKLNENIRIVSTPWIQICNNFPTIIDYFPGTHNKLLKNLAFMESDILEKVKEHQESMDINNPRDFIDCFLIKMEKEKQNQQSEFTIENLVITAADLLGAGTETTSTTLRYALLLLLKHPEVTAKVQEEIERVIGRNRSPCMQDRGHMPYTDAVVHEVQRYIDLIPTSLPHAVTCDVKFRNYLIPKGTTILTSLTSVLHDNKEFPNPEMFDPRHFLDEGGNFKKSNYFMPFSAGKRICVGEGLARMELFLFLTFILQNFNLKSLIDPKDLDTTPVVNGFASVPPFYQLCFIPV
Sequence of CYP2D6 (P10635 whole entry): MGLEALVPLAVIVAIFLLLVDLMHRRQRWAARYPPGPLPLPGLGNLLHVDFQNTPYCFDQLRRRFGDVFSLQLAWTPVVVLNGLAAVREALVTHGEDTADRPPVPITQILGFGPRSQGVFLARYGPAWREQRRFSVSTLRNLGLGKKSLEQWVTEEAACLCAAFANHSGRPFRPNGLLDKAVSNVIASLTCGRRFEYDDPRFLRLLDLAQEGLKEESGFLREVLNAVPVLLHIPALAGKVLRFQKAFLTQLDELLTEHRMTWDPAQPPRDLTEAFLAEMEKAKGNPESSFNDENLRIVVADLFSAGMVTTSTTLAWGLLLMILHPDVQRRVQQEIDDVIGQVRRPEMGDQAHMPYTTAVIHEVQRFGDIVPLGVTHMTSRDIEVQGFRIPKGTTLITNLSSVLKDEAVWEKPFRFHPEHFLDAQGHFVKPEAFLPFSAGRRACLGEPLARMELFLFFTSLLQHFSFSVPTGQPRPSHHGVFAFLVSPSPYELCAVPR

## C[C@@H](Oc1ccc(S(C)(=O)=O)cc1C(=O)N1C[C@@H]2C[C@]2(c2cc(C(F)(F)F)on2)C1)C(F)(F)F [BI 425809]
[1]
  CYP3A4 induction in vivo (in words): mild inducer of CYP3A4 in vivo
CYP2B6
  IC50: > 100 µM
CYP1A2
  IC50: > 100 µM
Human hepatocytes
  cell viability relative to vehicle control: No decrease in cell viability
Unbound plasma fraction
  unbound plasma fraction: 0.196
Safety and tolerability
  tolerability: well tolerated
CYP3A4/5
  IC50: > 100 µM
CYP2C19
  IC50: > 100 µM
CYP2C9
  IC50: 54.9 µM
CYP2D6
  IC50: > 100 µM
P-gp
  IC50: 14 µM
P-gp; Caco-2 cell monolayer, zosuquidar 1 μM, BI 425809 1-100 μM
  effect on P-gp-mediated transcellular transport of digoxin (in words): concentration-dependent inhibition
P-gp; I2 = dose[mol]/250 mL
  I2/IC50 ratio: approximately 13
CYP3A4 [2]; hepatocytes donor 1
  Emax for induction of CYP3A4 activity: 10 fold
CYP3A4 [2]; hepatocytes donor 2
  Emax for induction of CYP3A4 activity: 3.4 fold
CYP3A4 [2]; hepatocytes donor 3
  Emax for induction of CYP3A4 activity: 6.6 fold
CYP3A4 [2]; human hepatocytes
  induction of CYP3A4 activity (in words): Concentration-dependent induction
CYP3A4 mRNA; hepatocytes donor 1
  Emax for induction of CYP3A4 mRNA levels: 14 fold
CYP3A4 mRNA; hepatocytes donor 2
  Emax for induction of CYP3A4 mRNA levels: 13 fold
CYP3A4 mRNA; hepatocytes donor 3
  Emax for induction of CYP3A4 mRNA levels: 37 fold
CYP3A4 mRNA; hepatocytes from donors 1, 2, and 3
  induction of CYP3A4 mRNA levels (in words): concentration-dependent induction
CYP3A4 mRNA; human, sandwich-cultured primary human hepatocytes
  EC50 at 48 h: 1.96 µM
CYP3A4 mRNA; mRNA levels of all three donors fitted to 3-parameter sigmoidal model
  Emax for induction of CYP3A4: 18.7 fold
CYP2C8
  IC50: > 100 µM
[3]; doses of 10 mg and 25 mg, healthy volunteers
  increase of cerebrospinal fluid glycine levels, average: 50%
[3]; once-daily oral administration up to 75 mg, Phase I studies
  tolerability: generally well tolerated
[3]; previous study
  steady state reached after: 6 days
[4]; BI 425809 25 mg once daily, Cpre on days 8, 9, 10
  steady state reached by: ≤ 8 days
[4]; pairwise comparisons of days 8, 9, and 10 in period 2
  adjusted gMean ratios of Cpre of the compared sampling time points: ~100%
CYP3A4 [5]; basic model, 2020 FDA guidance, unbound plasma fraction 0.196
  R3 (change in hepatic metabolic clearance of a sensitive CYP3A4 substrate): 0.12
CYP3A4 [5]; input of the basic induction model
  Imax,u, maximum unbound plasma concentration: approximately 121 nM
CYP3A4 [6]
  Emax: 37%
